Laboratory results reported in article PMC3975472 (Biomolecules & Therapeutics, 2014).
pIC50: −log10 of the molar value. Where a name gives a salt, the structure may show the parent alone.

Columns and labels:
[1] = tested on: 9 cytochrome P450 (CYP) family members (CYP1A2, CYP2A6, CYP2B6, CYP2C8, CYP2C9, CYP2C19, CYP2D6, CYP2E1, and CYP3A4); assay: Cocktail probe assay in pooled HLMs, all 9 CYP isoforms together; format: in vitro ADME, human; conditions: 0–50 μM, 37°C 60 min
In short: (§1)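 Pooled HLMs (0.1 mg) in 0.1 M potassium phosphate, pH 7.4, with cocktail probe substrates, NADPH-generating system and test compound (0.1–25 μM, six levels). Pre-incubation with NADPH for 0 or 15 min (reference inhibitor: 20 min), then 60 min at 37°C. Stopped with acidified acetonitrile plus terfenadine internal standard; metabolites by LC-MS/MS (MRM). IC50 from percent activity vs log[I]; duplicates.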

CYP2A6 = biological target: T1, CYP2A6 (Homo sapiens, UniProt P11509); assay: Cocktail probe assay in pooled HLMs: CYP2A6-catalyzed coumarin 7-hydroxylase; format: in vitro ADME; conditions: pre-incubation 20 min with NADPH, mean of duplicates
T1 sequence (P11509 1-494): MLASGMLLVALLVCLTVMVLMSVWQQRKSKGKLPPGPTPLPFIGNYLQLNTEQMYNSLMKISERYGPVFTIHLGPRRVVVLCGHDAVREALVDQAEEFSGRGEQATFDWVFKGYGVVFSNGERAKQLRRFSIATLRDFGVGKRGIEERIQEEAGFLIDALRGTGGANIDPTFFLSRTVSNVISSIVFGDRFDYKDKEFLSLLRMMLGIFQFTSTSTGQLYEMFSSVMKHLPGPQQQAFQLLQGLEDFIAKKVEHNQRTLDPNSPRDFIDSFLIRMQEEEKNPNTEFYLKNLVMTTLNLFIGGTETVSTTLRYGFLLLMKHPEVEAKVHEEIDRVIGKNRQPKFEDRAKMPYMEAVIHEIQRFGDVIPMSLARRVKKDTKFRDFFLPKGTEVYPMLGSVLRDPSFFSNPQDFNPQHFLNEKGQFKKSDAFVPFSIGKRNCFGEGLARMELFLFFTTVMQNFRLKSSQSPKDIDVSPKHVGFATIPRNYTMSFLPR
In short: as §1

CYP2D6 = CYP2D6 (Homo sapiens, UniProt P10635); format: in vitro ADME; conditions: IC50, HLMs, pre-incubation 20 min with NADPH, mean of duplicates
CYP2D6, sequence (P10635 whole entry): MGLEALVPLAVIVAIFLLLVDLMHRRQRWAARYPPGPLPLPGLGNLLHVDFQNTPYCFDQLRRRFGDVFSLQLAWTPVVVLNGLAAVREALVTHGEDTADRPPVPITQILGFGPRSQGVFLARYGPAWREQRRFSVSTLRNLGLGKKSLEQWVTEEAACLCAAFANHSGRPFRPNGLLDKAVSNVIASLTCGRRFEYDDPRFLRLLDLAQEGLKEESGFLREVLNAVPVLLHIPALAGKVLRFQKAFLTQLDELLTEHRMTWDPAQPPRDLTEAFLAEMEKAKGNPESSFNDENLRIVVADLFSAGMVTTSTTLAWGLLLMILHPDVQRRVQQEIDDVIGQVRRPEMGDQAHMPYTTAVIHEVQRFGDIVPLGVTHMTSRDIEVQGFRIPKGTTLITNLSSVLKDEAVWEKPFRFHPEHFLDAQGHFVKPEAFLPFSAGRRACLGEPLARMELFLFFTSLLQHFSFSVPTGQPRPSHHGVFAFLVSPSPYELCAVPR
In short: as §1

CYP2C19 = CYP2C19 (Homo sapiens, UniProt P33261); assay: Cocktail probe assay in pooled HLMs: CYP2C19-catalyzed omeprazole 5-hydroxylase; format: in vitro ADME; conditions: pre-incubation 20 min with NADPH, mean of duplicates
CYP2C19, sequence (P33261 whole entry): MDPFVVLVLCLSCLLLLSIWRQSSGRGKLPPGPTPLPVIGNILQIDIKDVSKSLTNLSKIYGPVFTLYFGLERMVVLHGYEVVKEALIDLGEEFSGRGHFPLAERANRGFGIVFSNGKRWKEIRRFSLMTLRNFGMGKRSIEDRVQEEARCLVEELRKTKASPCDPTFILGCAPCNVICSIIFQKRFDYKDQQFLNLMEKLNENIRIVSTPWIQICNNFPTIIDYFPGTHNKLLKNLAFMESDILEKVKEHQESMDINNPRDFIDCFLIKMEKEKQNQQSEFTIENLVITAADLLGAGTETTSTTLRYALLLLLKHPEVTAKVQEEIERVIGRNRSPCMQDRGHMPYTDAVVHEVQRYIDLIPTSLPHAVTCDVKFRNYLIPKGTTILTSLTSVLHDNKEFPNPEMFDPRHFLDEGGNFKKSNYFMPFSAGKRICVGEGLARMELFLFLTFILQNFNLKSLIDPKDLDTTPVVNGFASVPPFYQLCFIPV
In short: as §1

CYP2B6 = biological target: T2, CYP2B6 (Homo sapiens, UniProt P20813); assay: Cocktail probe assay in pooled HLMs: CYP2B6-catalyzed bupropion hydroxylase; format: in vitro ADME; conditions: pre-incubation 20 min with NADPH, mean of duplicates
T2 sequence (P20813 1-491): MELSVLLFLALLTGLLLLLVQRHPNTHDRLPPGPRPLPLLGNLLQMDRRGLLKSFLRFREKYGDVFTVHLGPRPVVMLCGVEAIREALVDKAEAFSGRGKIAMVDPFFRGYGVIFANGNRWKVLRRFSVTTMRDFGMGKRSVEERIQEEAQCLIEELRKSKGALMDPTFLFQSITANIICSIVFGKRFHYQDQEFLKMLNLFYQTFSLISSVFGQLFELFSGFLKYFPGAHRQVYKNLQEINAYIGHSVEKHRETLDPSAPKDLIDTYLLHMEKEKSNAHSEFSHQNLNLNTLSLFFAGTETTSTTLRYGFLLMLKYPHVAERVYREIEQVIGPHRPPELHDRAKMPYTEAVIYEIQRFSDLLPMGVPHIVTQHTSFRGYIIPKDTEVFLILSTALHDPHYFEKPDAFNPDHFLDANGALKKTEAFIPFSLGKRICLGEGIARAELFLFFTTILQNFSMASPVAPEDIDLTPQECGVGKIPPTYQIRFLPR
In short: as §1

CYP1A2 = biological target: T3, CYP1A2 (Homo sapiens, UniProt P05177); assay: Cocktail probe assay in pooled HLMs: CYP1A2-catalyzed phenacetin O-deethylase; format: in vitro ADME; conditions: pre-incubation 20 min with NADPH, mean of duplicates
T3 sequence (P05177 1-516): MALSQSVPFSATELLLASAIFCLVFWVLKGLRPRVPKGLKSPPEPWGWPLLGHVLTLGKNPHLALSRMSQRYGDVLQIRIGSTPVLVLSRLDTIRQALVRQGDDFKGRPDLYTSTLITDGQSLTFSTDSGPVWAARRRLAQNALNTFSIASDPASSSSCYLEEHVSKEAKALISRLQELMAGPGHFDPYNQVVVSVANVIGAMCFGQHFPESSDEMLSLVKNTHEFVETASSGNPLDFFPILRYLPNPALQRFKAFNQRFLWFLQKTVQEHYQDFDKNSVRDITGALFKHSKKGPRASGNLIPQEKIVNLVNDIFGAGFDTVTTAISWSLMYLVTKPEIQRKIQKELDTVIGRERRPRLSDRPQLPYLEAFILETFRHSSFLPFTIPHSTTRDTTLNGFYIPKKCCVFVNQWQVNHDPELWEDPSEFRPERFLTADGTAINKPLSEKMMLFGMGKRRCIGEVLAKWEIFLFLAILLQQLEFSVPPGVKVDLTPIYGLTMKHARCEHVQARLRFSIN
In short: as §1

CYP2C8 = biological target: T4, CYP2C8 (Homo sapiens, UniProt P10632); assay: Cocktail probe assay in pooled HLMs: CYP2C8-catalyzed amodiaquine N-deethylase; format: in vitro ADME; conditions: pre-incubation 20 min with NADPH, mean of duplicates
T4 sequence (P10632 1-490): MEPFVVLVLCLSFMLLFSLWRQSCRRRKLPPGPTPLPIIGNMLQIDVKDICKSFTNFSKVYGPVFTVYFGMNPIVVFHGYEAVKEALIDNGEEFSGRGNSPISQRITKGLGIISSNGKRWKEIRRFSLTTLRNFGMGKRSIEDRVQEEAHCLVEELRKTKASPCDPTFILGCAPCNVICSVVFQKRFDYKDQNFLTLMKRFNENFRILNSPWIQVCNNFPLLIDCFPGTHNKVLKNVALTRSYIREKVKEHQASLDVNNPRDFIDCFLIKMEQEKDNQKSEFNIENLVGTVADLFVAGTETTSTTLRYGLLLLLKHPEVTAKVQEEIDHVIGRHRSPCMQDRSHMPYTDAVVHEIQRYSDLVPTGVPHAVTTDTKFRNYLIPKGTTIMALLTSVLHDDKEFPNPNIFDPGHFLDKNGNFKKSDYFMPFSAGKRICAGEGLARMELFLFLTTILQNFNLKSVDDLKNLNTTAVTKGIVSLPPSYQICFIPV
In short: as §1

CYP2C9 = CYP2C9 (Homo sapiens, UniProt P11712); assay: Cocktail probe assay in pooled HLMs: CYP2C9-catalyzed diclofenac 4′-hydroxylase; format: in vitro ADME; conditions: pre-incubation 20 min with NADPH, mean of duplicates
CYP2C9, sequence (P11712 whole entry): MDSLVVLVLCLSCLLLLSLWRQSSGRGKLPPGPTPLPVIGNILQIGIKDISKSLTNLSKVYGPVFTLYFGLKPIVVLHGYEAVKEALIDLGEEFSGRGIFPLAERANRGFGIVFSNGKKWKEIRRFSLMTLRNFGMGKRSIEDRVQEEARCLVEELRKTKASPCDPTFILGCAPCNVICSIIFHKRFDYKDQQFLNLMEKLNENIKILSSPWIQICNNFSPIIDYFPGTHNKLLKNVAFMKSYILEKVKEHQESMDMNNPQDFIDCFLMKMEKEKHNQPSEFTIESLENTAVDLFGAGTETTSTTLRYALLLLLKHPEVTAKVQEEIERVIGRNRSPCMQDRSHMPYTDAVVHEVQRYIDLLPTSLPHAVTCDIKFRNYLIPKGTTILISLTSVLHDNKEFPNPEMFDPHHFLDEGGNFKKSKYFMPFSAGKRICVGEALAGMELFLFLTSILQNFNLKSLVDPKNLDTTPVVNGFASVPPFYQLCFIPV
In short: as §1

CYP2E1 = CYP2E1 (Homo sapiens, UniProt P05181); format: in vitro ADME; conditions: IC50, HLMs, pre-incubation 20 min with NADPH, mean of duplicates
CYP2E1, sequence (P05181 whole entry): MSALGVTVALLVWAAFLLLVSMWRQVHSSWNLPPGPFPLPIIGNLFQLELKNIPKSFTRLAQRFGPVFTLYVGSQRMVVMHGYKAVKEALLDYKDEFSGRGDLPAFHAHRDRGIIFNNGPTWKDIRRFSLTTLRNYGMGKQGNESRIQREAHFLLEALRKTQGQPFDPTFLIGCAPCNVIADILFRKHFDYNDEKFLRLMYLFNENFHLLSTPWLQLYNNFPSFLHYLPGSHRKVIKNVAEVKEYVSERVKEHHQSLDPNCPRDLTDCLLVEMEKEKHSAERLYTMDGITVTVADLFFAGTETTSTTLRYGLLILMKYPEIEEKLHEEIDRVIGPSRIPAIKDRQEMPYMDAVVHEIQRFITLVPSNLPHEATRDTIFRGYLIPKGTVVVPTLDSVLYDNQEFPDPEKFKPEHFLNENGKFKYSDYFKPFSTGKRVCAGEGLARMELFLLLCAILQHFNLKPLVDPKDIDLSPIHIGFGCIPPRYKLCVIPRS
In short: as §1

Row | SMILES | inhibitory effects on the activities of all 9 CYPs [1] | pIC50 (CYP2A6) | pIC50 (CYP2D6) | pIC50 (CYP2C19) | pIC50 (CYP2B6) | pIC50 (CYP1A2) | pIC50 (CYP2C8) | pIC50 (CYP2C9) | pIC50 (CYP2E1)
1 | CC(=O)Oc1c2oc3cc(O)c(O)cc3c2c(OC(C)=O)c2oc3cc(O)c(O)cc3c12 [Polyozellin, polyozellin] | weak inhibitory effects | – | – | – | – | – | – | – | –
2 | CCCC(C(=O)OCCN(CC)CC)(c1ccccc1)c1ccccc1 [SKF-525A, 2-diethylaminoethyl-2,2-diphenylvalerate-HCl] | – | < 4.30 | 5.46 | 5.68 | 6.05 | < 4.30 | 4.58 | 4.48 | < 4.30
